Tests used:
[1] = Dynamic light-scattering measurement of hydrodynamic radius; assay type: physicochemical; conditions: DLS, 100 μM peptide + 1 μM bDNA, 1 h incubation, 25 °C
Summary of the method: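 bDNA was dissolved in self-assembly buffer, pH 7.4, and filtered through 0.22 µm. Linear peptide (100 µM) was incubated with 1 µM bDNA for 1 h, with peptide alone as control. DLS was read at 658 nm with a 175° scattering angle at 25°C, averaging triplicate readings. Rh came from autocorrelation analysis via the translational diffusion coefficient and the Stokes-Einstein relation.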

DNase I = molecular target: T1, DNase I (Homo sapiens, UniProt P24855); assay: DNase I stability assay; assay type: in vitro ADME; conditions: for stability of peptide-bDNA complex in the presence of DNase I: 1 μM bDNA + 50 or 100 μM peptide, 10 U/mL DNase I, up to 30 min, 37 °C, 2% AGE
T1 sequence (P24855 23-282): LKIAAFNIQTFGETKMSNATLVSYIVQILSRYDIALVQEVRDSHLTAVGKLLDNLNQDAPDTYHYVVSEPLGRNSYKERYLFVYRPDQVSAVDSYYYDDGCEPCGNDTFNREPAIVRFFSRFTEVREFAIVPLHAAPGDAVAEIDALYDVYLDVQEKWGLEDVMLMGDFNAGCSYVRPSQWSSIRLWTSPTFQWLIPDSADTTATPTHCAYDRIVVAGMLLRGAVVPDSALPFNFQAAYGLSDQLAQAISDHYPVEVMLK
Summary of the method: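 Complexes of 1 µM bDNA pre-incubated with 100 µM linear peptide were exposed to 10 U/mL DNase I for 15 and 30 min. A second set used 1 µM bDNA with 50 µM linear peptide, digested for 5, 10, 20 and 30 min at 37°C. Digests were run on 2% agarose gels at 80 V for 25 min, and stability was judged from band intensity.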

Alexa 488 bDNA = assay: Absorbance; assay type: binding; conditions: 1 μM Alexa 488 bDNA, peptide/bDNA 0:1 to 100:1, 1 h, 25 °C, 495 nm
Summary of the method: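 Alexa 488-labelled bDNA (1 μM) incubated 1 h at 25 °C with linear test peptide at peptide/bDNA molar ratios 0:1 to 100:1. UV-vis absorbance spectra recorded over 450–550 nm. Hypochromicity expressed as ΔOD_r = (OD0 − OD)/OD0, where OD0 is free labelled bDNA and OD is the bDNA–peptide complex, then plotted against molar ratio.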

[2] = Zeta potential measurement; assay type: physicochemical; conditions: 1 μM bDNA + 100 μM peptide, 1 h, 25 °C
Summary of the method: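 bDNA (1 μM) incubated 1 h with 100 μM linear test peptide. bDNA alone and peptide alone at the same concentrations incubated 1 h at 25 °C as controls. Zeta potential […] by the Smoluchowski approximation. Values are the mean of triplicate readings.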

HCT-116 cells = assay: Cellular uptake of Alexa 488-labeled bDNA by FACS; assay type: cell-based; conditions: HCT-116, 75 nM Alexa 488-labeled bDNA + 25 μM peptide, overnight
Summary of the method: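 HCT-116 cells (2×10^5 per well) seeded overnight in serum-free DMEM, then washed twice with PBS. Alexa 488-bDNA (75 nM) premixed with test peptide (25 μM) in DMEM about 30 min at room temperature, added to cells and left overnight at 37 °C. Cells detached with 0.25% trypsin/0.53 mM EDTA (5 min, 37 °C), pelleted at 700 × g for 5 min, washed twice, resuspended in PBS and analysed by flow cytometry.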

[3] = Release of bDNA from peptide complexes; assay type: in vitro ADME; conditions: 1 μM bDNAaso + 100 μM W4R4 in serum-free DMEM, 1% SDS, 30 min, 2% agarose gel
Summary of the method: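 Gel-shift release: 1 μM bDNAaso was complexed with 100 μM test peptide in 20 μL serum-free DMEM for 1 h at room temperature. The complex was exposed to 1% SDS for 30 min, then run on 2% agarose for 25 min at constant 80 V and the gel imaged.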

bDNAaso [4] = assay: CD titration of bDNAaso with linear peptides; assay type: binding; conditions: 1 μM bDNA, 5 to 100 μM peptide, 25 °C (Figures 4G and S13G)
bDNAaso [5] = assay: Isothermal titration calorimetry of linear peptides with bDNA; assay type: binding; conditions: 25 °C, 1 μM bDNA titrated with 100 μM peptide, 1× TEAM buffer pH 7.4

Substance	change of hydrodynamic radii of the peptide in the presence of bDNAs [1]	stability of peptide-bDNA complex in the presence of DNase I (DNase I)	change in absorbance of Alexa 488 bDNA with increasing molar ratio of peptide (Alexa 488 bDNA)	protection of peptide-bound bDNAs against nuclease degradation (DNase I; peptide-bound bDNAs, Figures S19 and S20)	zeta potential of bDNA in the presence of the peptide [2]	cellular internalization relative to W3R3 (FACS) (HCT-116 cells)	effect of SDS on the W4R4-bDNAaso complex [3]	CD peak intensities of bDNA in peptide-bDNA complex (bDNAaso [4])	binding affinity to bDNAaso relative to other peptide-bound bDNAs (ITC) (bDNAaso [5])
Ac-WWWGGGRRR-Am [W3R3]	moderate increase	retained the stability							
Ac-WWWGGHHHH-Am [W3H4]	moderate increase								
Ac-WWWWGGHHHH-Am [W4H4]	increased significantly	degraded close to the control	no significant alteration in absorbance	20%					
Ac-WWWWGGRRRR-Am [W4R4]	increased significantly	retained the stability	significant decline in absorbance		positive zeta potential	1.7 fold	triggered the release	flattened to the baseline	about nine times higher

— article PMC10424151 (Molecular Therapy. Nucleic Acids, 2023)
